Experimental data published in ChEMBL document CHEMBL1795299, “Pyrrolo[2,3-c]azepine derivatives: a new class of potent protein tyrosine phosphatase 1B inhibitors” (Bioorg Med Chem Lett, 2011).
Activity calls are given as the source filed them. The calls are words filed in the database; no cut-off is given here.

Each compound was assayed against T1, Tyrosine-protein phosphatase non-receptor type 1 (Homo sapiens) (UniProt P18031) (assay: Inhibition of human recombinant PTP1B assessed as inhibition of para-nitrophenyl phosphate to para-nitrophenol conversion at 100 uM by spectrophotometry).
T1 sequence (whole entry): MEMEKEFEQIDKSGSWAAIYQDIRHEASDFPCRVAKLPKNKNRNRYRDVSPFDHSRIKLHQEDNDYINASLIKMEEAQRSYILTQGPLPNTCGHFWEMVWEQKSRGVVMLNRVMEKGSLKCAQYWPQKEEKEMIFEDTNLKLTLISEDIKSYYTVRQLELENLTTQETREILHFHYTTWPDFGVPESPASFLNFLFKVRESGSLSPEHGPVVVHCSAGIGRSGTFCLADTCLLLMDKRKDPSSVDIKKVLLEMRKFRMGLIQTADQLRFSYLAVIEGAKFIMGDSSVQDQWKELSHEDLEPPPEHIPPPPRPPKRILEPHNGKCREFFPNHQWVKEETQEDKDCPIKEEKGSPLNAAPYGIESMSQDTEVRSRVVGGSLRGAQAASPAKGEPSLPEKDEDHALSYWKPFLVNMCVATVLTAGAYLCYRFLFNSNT
Summary of the method: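 GST-tagged human PTP1B, expressed in E. coli BL21 and purified on GST beads, hydrolyses pNPP to p-nitrophenol, read as absorbance at 405 nm. Compounds were dissolved in 100% DMSO, and the inhibitory rate was recorded. BPV(phen) served as the reference.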
For `CC(=O)c1ccc(-n2ccc3c2C(=O)NCCC3=O)cc1`, the inhibition was “inactive”. For `O=C1CCNC(=O)c2c1ccn2Cc1ccc(-c2cccc(O)c2)cc1`, the inhibition was “inactive”. For `CCc1ccc(-n2ccc3c2C(=O)NCCC3=O)cc1`, the inhibition was “inactive”. `CCCCOc1ccc(-c2ccc(Cn3ccc4c3C(=O)NCCC4=O)cc2)cc1` was tested, and the inhibition was “Active”. With `O=C1c2c(ccn2Cc2ccccc2)/C(=N/O)CCN1Cc1ccccc1` the inhibition was “inactive”. For `CCCOc1ccc(-c2ccc(Cn3ccc4c3C(=O)NCCC4=O)cc2)cc1`, the inhibition was “Active”. In the case of `O=C1NCCC(O)c2ccn(Cc3ccccc3)c21` (centres undefined), the inhibition is reported as “inactive”. `COc1ccc(-c2ccc(Cn3ccc4c3C(=O)N(C)CCC4=O)cc2)cc1` was tested, and the inhibition was “Active”. With `COc1ccc(-c2ccc(Cn3ccc4c3C(=O)NCC/C4=N\Nc3ccccn3)cc2)cc1` the inhibition was “Active”. `NC(=O)c1ccccc1-c1ccc(Cn2ccc3c2C(=O)NCCC3=O)cc1` was tested, and the inhibition was “inactive”. `Nc1cccc(-c2ccc(Cn3ccc4c3C(=O)NCCC4=O)cc2)c1` was tested, and the inhibition was “inactive”. `O=C1CCN(Cc2ccccc2)C(=O)c2c1ccn2Cc1ccccc1` was tested, and the inhibition was “inactive”. `COc1ccc(-c2ccc(Cn3ccc4c3C(=O)NCCC4=O)cc2)cc1` was tested, and the inhibition was “Active”. For `O=C1NCCC(O)c2ccn(Cc3ccc(-c4ccccc4)cc3)c21` (centres undefined), the inhibition was “inactive”. For `N#Cc1ccccc1-c1ccc(Cn2ccc3c2C(=O)NCCC3=O)cc1`, the inhibition was “inactive”. In the case of `O=C1CCNC(=O)c2c1ccn2-c1ccc(-c2ccccc2)cc1`, the inhibition is reported as “inactive”. `COc1ccc(-c2ccc(Cn3c4c(c5ccccc53)C(=O)CCNC4=O)cc2)cc1` was tested, and the inhibition was “Active”. In the case of `O=C1CCNC(=O)c2c1ccn2Cc1ccc(-c2ccc(O)cc2)cc1`, the inhibition is reported as “Active”. For `O=C1CCNC(=O)c2c1ccn2-c1ccc(C(F)(F)F)cc1`, the inhibition was “inactive”. With `O=C1CCNC(=O)c2c1ccn2Cc1ccc(-c2ccccc2)cc1` the inhibition was “inactive”. `Cc1ccc(-c2ccc(Cn3ccc4c3C(=O)NCCC4=O)cc2)cc1` was tested, and the inhibition was “Active”. `O=C1CCNC(=O)c2[nH]ccc21` was tested, and the inhibition was “Active”. `O=C1CCNC(=O)c2c1ccn2Cc1ccccc1` was tested, and the inhibition was “inactive”. `O=C1CCNC(=O)c2c1ccn2-c1ccccc1` was tested, and the inhibition was “inactive”. `O=C1NCC=Cc2ccn(Cc3ccccc3)c21` was tested, and the inhibition was “inactive”. With `COc1ccc(-n2ccc3c2C(=O)NCCC3=O)cc1` the inhibition was “inactive”.

The compounds below were run against T2, Tyrosine-protein phosphatase non-receptor type 1 (Homo sapiens, UniProt P18031) (assay: Inhibition of human recombinant PTP1B assessed as inhibition of para-nitrophenyl phosphate to para-nitrophenol conversion by spectrophotometry).
T2 sequence (P18031 whole entry): T1 sequence (whole entry)
Summary of the method: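 Recombinant human GST-PTP1B, from E. coli BL21 pellets purified on a GST bead column, converts pNPP to p-nitrophenol, measured at 405 nm. Compounds were dissolved in 100% DMSO and tested over a dose series. IC50 came from a sigmoidal dose-response curve with variable slope. BPV(phen) served as the reference.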
`CCCCOc1ccc(-c2ccc(Cn3ccc4c3C(=O)NCCC4=O)cc2)cc1` was tested, and the IC50 was 16.4 µM. Work on `COc1ccc(-c2ccc(Cn3ccc4c3C(=O)NCC/C4=N\Nc3ccccn3)cc2)cc1` yielded an IC50 of 14.9 µM. Compound `COc1ccc(-c2ccc(Cn3c4c(c5ccccc53)C(=O)CCNC4=O)cc2)cc1` has an IC50 of 13.9 µM.
